In brackets after ≈: the same amount, converted by molar mass.
Assays:
Assay type in all cases: functional
Staphylococcus aureus [1] = test: Antibacterial activity was determined against gram positive organism, Staphylococcus aureus UC76
In short: (§1)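 MIC (µg/mL) by standard microtitration against a panel of 10 Gram-positive and Gram-negative organisms; values averaged from multiple experiments.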

Bacteria [2] = test: Antibacterial activity was determined against gram negative organism, Providencia rettgeri. M1771; details: Bacteria; read-out: MIC; in short: as §1
[3] = molecular target: DNA gyrase (Escherichia coli) (UniProt P0AES6+P0AES4); test: Minimum inhibitory concentration against Escherichia coli DNA-gyrase in supercoiling assay
Staphylococcus aureus [4] = test: Antibacterial activity was determined against gram positive organism, Staphylococcus aureus H228; details: Staphylococcus aureus; read-out: MIC; in short: as §1
Enterococcus faecalis = test: Antibacterial activity was determined against gram positive organism, Streptococcus faecalis MGH-2; details: Enterococcus faecalis; read-out: MIC; in short: as §1
Bacteria [5] = test: MIC ratio measured as the mean MICs of gram-positive bacteria
In short: (§2)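 Geometric mean of the microtitration MICs (µg/mL) over the Gram-negative organisms, and separately over the Gram-positive organisms, of the 10-strain panel; individual MICs averaged from multiple experiments.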

Streptococcus pyogenes = test: Antibacterial activity was determined against gram positive organism, Streptococcus pyogenes C203; details: Streptococcus pyogenes; read-out: MIC; in short: as §1
Klebsiella pneumoniae = test: Antibacterial activity was determined against gram negative organism, Klebsiella pneumoniae MGH-2; details: Klebsiella pneumoniae; read-out: MIC; in short: as §1
Escherichia coli = test: Antibacterial activity was determined against gram negative organism, Escherichia coli vogel; details: Escherichia coli; read-out: MIC; in short: as §1
Bacteria [6] = test: MIC ratio measured as the mean MICs of gram-negative bacteria; in short: as §2
Streptococcus pneumoniae = test: Antibacterial activity was determined against gram positive organism, Streptococcus pneumoniae SV-1; details: Streptococcus pneumoniae; read-out: MIC; in short: as §1
Pseudomonas aeruginosa = test: Antibacterial activity was determined against gram negative organism, Pseudomonas aeruginosa UI-18; details: Pseudomonas aeruginosa; read-out: MIC; in short: as §1
Enterobacter cloacae = test: Antibacterial activity was determined against gram negative organism, Enterobacter cloacae MA2646; details: Enterobacter cloacae; read-out: MIC
[7] = Staphylococcus aureus, read-out: MIC

SMILES	MIC (Staphylococcus aureus [1]; [7])	MIC (Bacteria [2])	MIC [3]	MIC (Staphylococcus aureus [4])	MIC (Enterococcus faecalis)	Geometric mean MIC over Gram-positive bacteria (µg/mL) (Bacteria [5])	MIC (Streptococcus pyogenes)	MIC (Klebsiella pneumoniae)	MIC (Escherichia coli)	Geometric mean MIC over Gram-negative bacteria (µg/mL) (Bacteria [6])	MIC (Streptococcus pneumoniae)	MIC (Pseudomonas aeruginosa)	MIC (Enterobacter cloacae)	MIC (Staphylococcus aureus [1])
CCn1cc(C(=O)O)c(=O)c2c(N)c(F)c(N3CCNCC3)cc21	0.05 µg/mL (≈ 0.15 µM)	1.6 µg/mL (≈ 4.79 µM)	2.5 µg/mL (≈ 7.48 µM)	0.4 µg/mL (≈ 1.2 µM)	0.2 µg/mL (≈ 0.598 µM)	0.11	0.05 µg/mL (≈ 0.15 µM)	0.4 µg/mL (≈ 1.2 µM)	0.2 µg/mL (≈ 0.598 µM)	0.6	0.1 µg/mL (≈ 0.299 µM)	3.1 µg/mL (≈ 9.27 µM)	0.2 µg/mL (≈ 0.598 µM)	
CCn1cc(C(=O)O)c(=O)c2c(O)c(F)c(N3CCNC(C)C3)c(F)c21 (stereo not given)	1.6 µg/mL (≈ 4.36 µM)	1.6 µg/mL (≈ 4.36 µM)	5 µg/mL (≈ 13.6 µM)	6.3 µg/mL (≈ 17.1 µM)	12.5 µg/mL (≈ 34 µM)		12.5 µg/mL (≈ 34 µM)	0.8 µg/mL (≈ 2.18 µM)	0.4 µg/mL (≈ 1.09 µM)		12.5 µg/mL (≈ 34 µM)	12.5 µg/mL (≈ 34 µM)	0.4 µg/mL (≈ 1.09 µM)	
CCn1cc(C(=O)O)c(=O)c2c(N)c(F)c(N3CCNCC3)c(F)c21	0.2 µg/mL (≈ 0.568 µM)	0.4 µg/mL (≈ 1.14 µM)	2.5 µg/mL (≈ 7.1 µM)	1.6 µg/mL (≈ 4.54 µM)	1.6 µg/mL (≈ 4.54 µM)	1.15	3.1 µg/mL (≈ 8.8 µM)	0.2 µg/mL (≈ 0.568 µM)	0.1 µg/mL (≈ 0.284 µM)	0.26	1.6 µg/mL (≈ 4.54 µM)	0.8 µg/mL (≈ 2.27 µM)	0.2 µg/mL (≈ 0.568 µM)	
NC1CCN(c2c(F)cc3c(=O)c(C(=O)O)cn(C4CC4)c3c2Cl)C1 (stereo in doubt; 1f-4)			0.25 µg/mL (≈ 0.683 µM)							0.057				
CCn1cc(C(=O)O)c(=O)c2cc(F)c(N3CCNC(C)C3)c(Cl)c21 (stereo not given)		0.8 µg/mL (≈ 2.18 µM)	5 µg/mL (≈ 13.6 µM)	1.6 µg/mL (≈ 4.35 µM)	3.1 µg/mL (≈ 8.43 µM)	1.8	3.1 µg/mL (≈ 8.43 µM)	0.4 µg/mL (≈ 1.09 µM)	0.2 µg/mL (≈ 0.544 µM)	0.6	3.1 µg/mL (≈ 8.43 µM)	6.3 µg/mL (≈ 17.1 µM)	0.2 µg/mL (≈ 0.544 µM)	0.4 µg/mL (≈ 1.09 µM)
CCn1cc(C(=O)O)c(=O)c2cc(F)c(N3CC(C)NC(C)C3)c(F)c21 (stereo not given)		1.6 µg/mL (≈ 4.38 µM)	3.8 µg/mL (≈ 10.4 µM)	1.6 µg/mL (≈ 4.38 µM)	6.3 µg/mL (≈ 17.2 µM)	3.17	6.3 µg/mL (≈ 17.2 µM)	0.4 µg/mL (≈ 1.09 µM)	0.2 µg/mL (≈ 0.547 µM)	0.79	6.3 µg/mL (≈ 17.2 µM)	12.5 µg/mL (≈ 34.2 µM)	0.2 µg/mL (≈ 0.547 µM)	0.8 µg/mL (≈ 2.19 µM)
CCn1cc(C(=O)O)c(=O)c2c(N)c(F)c(N3CCNC(C)C3)c(F)c21 (stereo not given)	0.4 µg/mL (≈ 1.09 µM)	1.6 µg/mL (≈ 4.37 µM)	7.5 µg/mL (≈ 20.5 µM)	1.6 µg/mL (≈ 4.37 µM)	3.1 µg/mL (≈ 8.46 µM)	2.07	6.3 µg/mL (≈ 17.2 µM)	0.4 µg/mL (≈ 1.09 µM)	0.2 µg/mL (≈ 0.546 µM)	0.6	3.1 µg/mL (≈ 8.46 µM)	3.1 µg/mL (≈ 8.46 µM)	0.2 µg/mL (≈ 0.546 µM)	
CCNCC1CCN(c2cc3c(cc2F)c(=O)c(C(=O)O)cn3CC)C1 (stereo not given)		1.6 µg/mL (≈ 4.43 µM)	2.5 µg/mL (≈ 6.92 µM)	0.2 µg/mL (≈ 0.553 µM)	0.2 µg/mL (≈ 0.553 µM)	0.15	0.1 µg/mL (≈ 0.277 µM)	0.4 µg/mL (≈ 1.11 µM)	0.1 µg/mL (≈ 0.277 µM)	0.6	0.2 µg/mL (≈ 0.553 µM)	3.1 µg/mL (≈ 8.58 µM)	0.4 µg/mL (≈ 1.11 µM)	0.1 µg/mL (≈ 0.277 µM)
CCn1cc(C(=O)O)c(=O)c2c(N)c(F)c(N3CC(C)NC(C)C3)c(F)c21 (stereo not given)	0.8 µg/mL (≈ 2.1 µM)	3.1 µg/mL (≈ 8.15 µM)	7.5 µg/mL (≈ 19.7 µM)	1.6 µg/mL (≈ 4.21 µM)	6.3 µg/mL (≈ 16.6 µM)	4.79	25 µg/mL (≈ 65.7 µM)	0.8 µg/mL (≈ 2.1 µM)	0.4 µg/mL (≈ 1.05 µM)	1.58	12.5 µg/mL (≈ 32.9 µM)	12.5 µg/mL (≈ 32.9 µM)	0.8 µg/mL (≈ 2.1 µM)	
CCn1cc(C(=O)O)c(=O)c2c(N)c(F)c(N3CCNCC3)c(Cl)c21	0.4 µg/mL (≈ 1.08 µM)	1.6 µg/mL (≈ 4.34 µM)	5 µg/mL (≈ 13.6 µM)	3.1 µg/mL (≈ 8.41 µM)	6.3 µg/mL (≈ 17.1 µM)	2.37	3.1 µg/mL (≈ 8.41 µM)	0.4 µg/mL (≈ 1.08 µM)	0.2 µg/mL (≈ 0.542 µM)	0.79	3.1 µg/mL (≈ 8.41 µM)	6.3 µg/mL (≈ 17.1 µM)	0.4 µg/mL (≈ 1.08 µM)	
CCn1cc(C(=O)O)c(=O)c2c(N)c(F)c(N3CCC(N)C3)c(F)c21 (stereo not given)	0.2 µg/mL (≈ 0.568 µM)	0.4 µg/mL (≈ 1.14 µM)	2.5 µg/mL (≈ 7.1 µM)	0.4 µg/mL (≈ 1.14 µM)	0.8 µg/mL (≈ 2.27 µM)	0.53	0.8 µg/mL (≈ 2.27 µM)	0.2 µg/mL (≈ 0.568 µM)	0.1 µg/mL (≈ 0.284 µM)	0.3	0.8 µg/mL (≈ 2.27 µM)	1.6 µg/mL (≈ 4.54 µM)	0.2 µg/mL (≈ 0.568 µM)	

Reference: ChEMBL document CHEMBL1125826, “Synthesis and biological activity of 5-amino- and 5-hydroxyquinolones, and the overwhelming influence of the remote N1-substituent in determining the structure-activity relationship” (1991)
